A value given as a limit tells only on which side of the number the result lay.

In experiment [1] the target is Aldo-keto reductase family 1 member B1 (Rattus norvegicus) (UniProt P07943). The experiment in a line: (§1) Inhibition of rat kidney NADPH-dependent aldose reductase assessed as DL-glyceraldehyde conversion to glycerol preincubated for 20 mins followed by NADPH addition measured after 5 mins by UV-Visible spectrophotometric analysis.
Experiment [2] deals with Aldo-keto reductase family 1 member B1 (Rattus norvegicus, UniProt P07943). The description is as §1.
Experiment [3] has as its target Aldo-keto reductase family 1 member B1 (Rattus norvegicus) (UniProt P07943). The experiment in a line: Inhibition of rat kidney NADPH-dependent aldose reductase assessed as DL-glyceraldehyde conversion to glycerol at 1 uM preincubated for 20 mins followed by NADPH addition measured after 5 mins by UV-Visible spectrophotometric analysis relative to control. The method in brief: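 Enzyme source: supernatant of rat kidney homogenized in ice-cold 50 mM potassium phosphate pH 7.4, centrifuged 12,000 rpm 30 min, stored at -80 °C. Assay mix: 0.1 M potassium phosphate pH 6.2, DL-glyceraldehyde, lithium sulphate, mercaptoethanol. Compound (1 µM in DMSO) preincubated with enzyme 20 min at 37 °C. Blank without NADPH incubated 5 min at 37 °C. NADPH added to start. A340 decrease read. %inhibition = 100-[T/C]×100.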

As usually defined, the inhibition is the share of the control response that was lost under treatment. For orientation: IC50 means the point on the concentration scale where inhibition reaches its midpoint. For the molecule `N#CC(=C\c1ccco1)/C=C1\SC(=S)N(CC(=O)O)C1=O`, the inhibition entry in experiment [1] was “Dose-dependent effect”; in experiment [3], > 50%. In addition, in experiment [2], the 50% inhibitory concentration (IC50) came to 670 nM.

Consider `N#CC(=C\c1ccc(Br)cc1)/C=C1\SC(=S)N(c2ccc(C(=O)O)cc2)C1=O`, for which the inhibition in experiment [3] is < 50%.

Consider `N#CC(=C\c1ccc(C(F)(F)F)cc1)/C=C1\SC(=S)N(CC(=O)O)C1=O`, for which, in experiment [3], the inhibition was < 50%.

Turning to `COc1ccc(/C=C(C#N)/C=C2\SC(=S)N(CC(=O)O)C2=O)cc1`, in experiment [3], the inhibition is < 50%.

For the molecule `N#CC(=C\c1cccc2ccccc12)/C=C1\SC(=S)NC1=O`, the inhibition in experiment [3] is < 50%.

`CCc1ccc(/C=C(C#N)/C=C2\SC(=S)NC2=O)cc1`: the inhibition in experiment [3] is < 50%.

Take `N#CC(=C\c1cccc2ccccc12)/C=C1\SC(=S)N(c2ccc(C(=O)O)cc2)C1=O`: the inhibition in experiment [3] was < 50%.

For the molecule `N#CC(=C\c1ccc(F)cc1)/C=C1\SC(=S)N(c2ccc(C(=O)O)cc2)C1=O`, the inhibition in experiment [3] is < 50%.

For the molecule `CCc1ccc(/C=C(C#N)/C=C2\SC(=S)N(c3ccc(C(=O)O)cc3)C2=O)cc1`, the inhibition in experiment [3] was < 50%.

As for `CC(C)c1ccc(/C=C(C#N)/C=C2\SC(=S)N(c3ccc(CC(=O)O)cc3)C2=O)cc1`, the inhibition in experiment [3] is < 50%.

With `Cc1ccc(/C=C(C#N)/C=C2\SC(=S)NC2=O)cc1`, the inhibition entry in experiment [1] is “Dose-dependent effect”; in experiment [3], > 50%. For the same molecule, the IC50 in experiment [2] was determined as 690 nM.

With `N#CC(=C\c1ccc(F)cc1)/C=C1\SC(=S)NC1=O`, the inhibition in experiment [3] is < 50%.

`N#CC(=C\c1ccco1)/C=C1\SC(=S)NC1=O`: the inhibition in experiment [3] is < 50%.

For the molecule `N#CC(=C\c1cccs1)/C=C1\SC(=S)N(c2ccc(C(=O)O)cc2)C1=O`, the inhibition in experiment [3] was < 50%.

With `Cc1ccc(/C=C(C#N)/C=C2\SC(=S)N(c3ccc(C(=O)O)cc3)C2=O)cc1`, the inhibition in experiment [3] is < 50%.

Turning to `CC(C)c1ccc(/C=C(C#N)/C=C2\SC(=S)N(c3ccc(C(=O)O)cc3)C2=O)cc1`, in experiment [3], the inhibition is < 50%.

As for `N#CC(=C\c1ccc(Cl)cc1)/C=C1\SC(=S)N(c2ccc(C(=O)O)cc2)C1=O`, the inhibition in experiment [3] was < 50%.

As for `COc1ccc(/C=C(C#N)/C=C2\SC(=S)NC2=O)cc1`, in experiment [3], the inhibition was < 50%.

On to `COc1ccc(/C=C(C#N)/C=C2\SC(=S)N(c3ccc(C(=O)O)cc3)C2=O)cc1`, for which the inhibition in experiment [3] was < 50%.

Regarding `Cc1ccc(/C=C(C#N)/C=C2\SC(=S)N(c3ccc(CC(=O)O)cc3)C2=O)cc1`, the inhibition in experiment [3] is < 50%.

Regarding `N#CC(=C\c1ccco1)/C=C1\SC(=S)N(c2ccc(C(=O)O)cc2)C1=O`, the inhibition in experiment [3] was < 50%.

With `N#CC(=C\c1ccc(Cl)cc1)/C=C1\SC(=S)N(CC(=O)O)C1=O`, the inhibition in experiment [3] is < 50%.

With `CCc1ccc(/C=C(C#N)/C=C2\SC(=S)N(CC(=O)O)C2=O)cc1`, the inhibition in experiment [3] is < 50%.

As for `N#CC(=C\c1ccc(Cl)cc1)/C=C1\SC(=S)NC1=O`, in experiment [3], the inhibition is < 50%.

As to `CC(C)c1ccc(/C=C(C#N)/C=C2\SC(=S)NC2=O)cc1`, in experiment [3], the inhibition is < 50%.

For `N#CC(=C\c1ccc(Br)cc1)/C=C1\SC(=S)NC1=O`, the inhibition in experiment [3] is < 50%.

On to `N#CC(=C\c1ccccc1)/C=C1\SC(=S)N(c2ccc(CC(=O)O)cc2)C1=O`, for which the inhibition in experiment [3] is < 50%.

As to `N#CC(=C\c1ccccc1)/C=C1\SC(=S)N(c2ccc(C(=O)O)cc2)C1=O`, the inhibition entry is “Dose-dependent effect” in experiment [1] and > 50% in experiment [3]. Moreover, the IC50 in experiment [2] was found to be 220 nM.

Turning to `CCc1ccc(/C=C(C#N)/C=C2\SC(=S)N(c3ccc(CC(=O)O)cc3)C2=O)cc1`, in experiment [3], the inhibition was < 50%.

Consider `COc1ccc(/C=C(C#N)/C=C2\SC(=S)N(c3ccc(CC(=O)O)cc3)C2=O)cc1`, for which, in experiment [3], the inhibition is < 50%.

`Cc1ccc(/C=C(C#N)/C=C2\SC(=S)N(CC(=O)O)C2=O)cc1`: in experiment [3], the inhibition was < 50%.

In the case of `N#CC(=C\c1cccs1)/C=C1\SC(=S)NC1=O`, the inhibition result in experiment [1] was “Dose-dependent effect”; in experiment [3] it was > 50%. In addition, the concentration for half-maximal inhibition (IC50) in experiment [2] is 860 nM.

Consider `N#CC(=C\c1ccc(F)cc1)/C=C1\SC(=S)N(CC(=O)O)C1=O`, for which the inhibition in experiment [3] was < 50%.

For the molecule `CC(C)c1ccc(/C=C(C#N)/C=C2\SC(=S)N(CC(=O)O)C2=O)cc1`, the inhibition in experiment [3] is < 50%.

Consider `N#CC(=C\c1cccs1)/C=C1\SC(=S)N(CC(=O)O)C1=O`, for which the inhibition in experiment [3] is < 50%.

`N#CC(=C\c1ccccc1)/C=C1\SC(=S)N(CC(=O)O)C1=O`: the inhibition entry was “Dose-dependent effect” in experiment [1] and > 50% in experiment [3]. Moreover, in experiment [2], the IC50 was 750 nM.

As for `N#CC(=C\c1ccccc1)/C=C1\SC(=S)NC1=O`, the inhibition in experiment [3] is < 50%.

Take `N#CC(=C\c1ccc(Br)cc1)/C=C1\SC(=S)N(CC(=O)O)C1=O`: in experiment [3], the inhibition is < 50%.

In the case of `N#CC(=C\c1cccc2ccccc12)/C=C1\SC(=S)N(CC(=O)O)C1=O`, the inhibition in experiment [3] is < 50%.

(Values after ChEMBL document CHEMBL3098068 (Eur J Med Chem, 2014).)
